Measured values from ChEMBL document CHEMBL4715832, “Isoquinoline-based biaryls as a robust scaffold for microtubule inhibitors” (Eur J Med Chem, 2020).
Each block holds one molecule with its values, some of them ahead of it. Activity calls are given as the source filed them. No cut-off for these calls is given here.

Tests used:
HeLa [1] = assay: Antiproliferative activity against human HeLa cells assessed as reduction in cell growth after 48 hrs by resazurin dye based fluorescence assay; format: functional
How it was run: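 HeLa cells grown in DMEM with 10% FCS and penicillin/streptomycin, 37 °C, 5% CO2. Seeded 5,000 cells/well, treated 24 h later with DMSO 1% final, then incubated 48 h. Resazurin reduction to resorufin measured over 3 h at 37 °C by fluorescence (ex 544/em 590 nm). Normalised to cosolvent control (100%) and cell-free wells (0%). Means of at least three independent experiments.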

HeLa [2] = assay: Induction of microtubule network depolymerization in human HeLa cells after 24 hrs by immunofluorescence staining based confocal microscopic analysis; format: cell-based
How it was run: (§1)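 HeLa cells seeded on glass coverslips (50,000 cells/well), allowed to adhere 18 h, then treated 24 h. Fixed with 0.5% glutaraldehyde, quenched with 0.1% NaBH4, blocked with PBS + 10% FCS. Stained with rabbit anti-alpha-tubulin (1:400, 1 h), then Alexa Fluor 488 anti-rabbit secondary, with DAPI nuclear counterstain. Imaged by confocal microscopy, including z-stack projections.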

tubulin (Sus scrofa) = assay: Inhibition of porcine tubulin polymerization at 20 uM preincubated for 10 mins followed by GTP addition by turbidimetric method
[3] = test system: liver microsomes (Mus musculus); assay: Stability in mouse liver microsomes assessed as parent compound remaining at 2 uM measured immediately in presence of cofactor; settings: read-out: Stabilty
hERG (KCNH2) [4] = target: T1, hERG (KCNH2) (Homo sapiens, UniProt Q12809); assay: Inhibition of human ERG at 25 uM by fluorescence polarization assay relative to control
How it was run: (§2)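 hERG channel inhibition measured with a fluorescence polarisation reporter assay, applied to the dephosphorylated phenol.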

[5] = test system: liver microsomes (Mus musculus); assay: Stability in mouse liver microsomes assessed as parent compound remaining at 2 uM measured after 20 mins in presence of cofactor; settings: read-out: Stabilty
[6] = test system: liver microsomes (Mus musculus); assay: Stability in mouse liver microsomes assessed as parent compound remaining at 2 uM measured immediately in absence of cofactor; settings: read-out: Stabilty
CYP2C19 = CYP2C19 (Homo sapiens, UniProt P33261); assay: Inhibition of human CYP2C19 at 10 uM relative to control; format: ADME
How it was run: (§3)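 Inhibition measured against five human cytochrome P450 isoforms, with test compound at 10 µM, applied as the dephosphorylated phenol.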

[7] = Stability in human liver microsomes assessed as parent compound remaining at 2 uM measured after 40 mins in presence of cofactor; format: ADME, Microsome; settings: read-out: Stabilty
[8] = Stability in human liver microsomes assessed as parent compound remaining at 2 uM measured immediately in absence of cofactor; format: ADME, Microsome; settings: read-out: Stabilty
[9] = Half life in human liver microsomes at 2 uM; format: ADME, Microsome
[10] = Stability in human liver microsomes assessed as parent compound remaining at 2 uM measured after 40 mins in absence of cofactor; format: ADME, Microsome; settings: read-out: Stabilty
CYP2D6 = CYP2D6 (Homo sapiens, UniProt P10635); assay: Inhibition of human CYP2D6 at 10 uM relative to control; format: ADME; how it was run: as §3
[11] = Stability in human liver microsomes assessed as parent compound remaining at 2 uM measured immediately in presence of cofactor; format: ADME, Microsome; settings: read-out: Stabilty
[12] = Stability in human liver microsomes assessed as parent compound remaining at 2 uM measured after 10 mins in presence of cofactor; format: ADME, Microsome; settings: read-out: Stabilty
[13] = test system: liver microsomes (Mus musculus); assay: Stability in mouse liver microsomes assessed as parent compound remaining at 2 uM measured after 40 mins in presence of cofactor; settings: read-out: Stabilty
[14] = Stability in human liver microsomes assessed as parent compound remaining at 2 uM measured after 30 mins in presence of cofactor; format: ADME, Microsome; settings: read-out: Stabilty
[15] = test system: liver microsomes (Mus musculus); assay: Stability in mouse liver microsomes assessed as parent compound remaining at 2 uM measured after 10 mins in presence of cofactor; settings: read-out: Stabilty
CYP2C9 = CYP2C9 (Homo sapiens, UniProt P11712); assay: Inhibition of human CYP2C9 at 10 uM relative to control; format: ADME; how it was run: as §3
CYP3A4 = CYP3A4 (Homo sapiens, UniProt P08684); assay: Inhibition of human CYP3A4 at 10 uM relative to control; format: ADME; how it was run: as §3
hERG (KCNH2) [16] = target: T1, hERG (KCNH2); assay: Inhibition of human ERG at 1 uM by fluorescence polarization assay relative to control; how it was run: as §2
hERG (KCNH2) [17] = target: T1, hERG (KCNH2); assay: Inhibition of human ERG at 5 uM by fluorescence polarization assay relative to control; how it was run: as §2
HL-60 = assay: Antiproliferative activity against human HL-60 cells assessed as reduction in cell growth after 24 hrs by MTT assay; format: functional, cell-based; settings: HL-60, 24 h
How it was run: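 HL-60 cells grown in RPMI 1640 with 10% FCS, no antibiotics, 37 °C, 5% CO2. Seeded 9,000 cells/well, treated 24 h later with DMSO cosolvent at 1% final. After 24 h, MTT 0.5 mg/mL for 2 h, absorbance read. Normalised to cosolvent control (100%) and Triton X-100-treated cells (0%). Means of at least three independent experiments.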

[18] = Stability in human liver microsomes assessed as parent compound remaining at 2 uM measured after 20 mins in presence of cofactor; format: ADME, Microsome; settings: read-out: Stabilty
[19] = test system: liver microsomes (Mus musculus); assay: Half life in mouse liver microsomes at 2 uM
[20] = test system: liver microsomes (Mus musculus); assay: Stability in mouse liver microsomes assessed as parent compound remaining at 2 uM measured after 30 mins in presence of cofactor; settings: read-out: Stabilty
[21] = test system: liver microsomes (Mus musculus); assay: Stability in mouse liver microsomes assessed as parent compound remaining at 2 uM measured after 40 mins in absence of cofactor; settings: read-out: Stabilty
CYP1A2 = target: T2, CYP1A2 (Homo sapiens, UniProt P05177); assay: Inhibition of human CYP1A2 at 10 uM relative to control; format: ADME; how it was run: as §3
T2 sequence (P05177 whole entry): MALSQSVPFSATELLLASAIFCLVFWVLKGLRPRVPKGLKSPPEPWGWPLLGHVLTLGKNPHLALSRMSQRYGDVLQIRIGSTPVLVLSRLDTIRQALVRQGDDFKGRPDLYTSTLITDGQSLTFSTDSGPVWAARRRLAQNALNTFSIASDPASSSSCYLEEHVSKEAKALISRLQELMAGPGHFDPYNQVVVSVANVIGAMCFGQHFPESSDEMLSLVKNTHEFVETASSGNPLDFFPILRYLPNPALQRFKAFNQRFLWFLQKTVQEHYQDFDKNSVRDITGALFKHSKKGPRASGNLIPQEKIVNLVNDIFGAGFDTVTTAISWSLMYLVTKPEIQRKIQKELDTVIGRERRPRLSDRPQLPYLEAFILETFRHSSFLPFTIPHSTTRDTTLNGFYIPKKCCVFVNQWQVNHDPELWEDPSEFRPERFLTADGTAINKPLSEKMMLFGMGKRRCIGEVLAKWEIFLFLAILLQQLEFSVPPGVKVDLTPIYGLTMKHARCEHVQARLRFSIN

HeLa [22] = assay: Induction of microtubule network depolymerization in human HeLa cells at 15 uM after 24 hrs by immunofluorescence staining based confocal microscopic analysis; format: cell-based; how it was run: as §1
[23] = Solubility of compound; format: physicochemical

T1 sequence (Q12809 whole entry): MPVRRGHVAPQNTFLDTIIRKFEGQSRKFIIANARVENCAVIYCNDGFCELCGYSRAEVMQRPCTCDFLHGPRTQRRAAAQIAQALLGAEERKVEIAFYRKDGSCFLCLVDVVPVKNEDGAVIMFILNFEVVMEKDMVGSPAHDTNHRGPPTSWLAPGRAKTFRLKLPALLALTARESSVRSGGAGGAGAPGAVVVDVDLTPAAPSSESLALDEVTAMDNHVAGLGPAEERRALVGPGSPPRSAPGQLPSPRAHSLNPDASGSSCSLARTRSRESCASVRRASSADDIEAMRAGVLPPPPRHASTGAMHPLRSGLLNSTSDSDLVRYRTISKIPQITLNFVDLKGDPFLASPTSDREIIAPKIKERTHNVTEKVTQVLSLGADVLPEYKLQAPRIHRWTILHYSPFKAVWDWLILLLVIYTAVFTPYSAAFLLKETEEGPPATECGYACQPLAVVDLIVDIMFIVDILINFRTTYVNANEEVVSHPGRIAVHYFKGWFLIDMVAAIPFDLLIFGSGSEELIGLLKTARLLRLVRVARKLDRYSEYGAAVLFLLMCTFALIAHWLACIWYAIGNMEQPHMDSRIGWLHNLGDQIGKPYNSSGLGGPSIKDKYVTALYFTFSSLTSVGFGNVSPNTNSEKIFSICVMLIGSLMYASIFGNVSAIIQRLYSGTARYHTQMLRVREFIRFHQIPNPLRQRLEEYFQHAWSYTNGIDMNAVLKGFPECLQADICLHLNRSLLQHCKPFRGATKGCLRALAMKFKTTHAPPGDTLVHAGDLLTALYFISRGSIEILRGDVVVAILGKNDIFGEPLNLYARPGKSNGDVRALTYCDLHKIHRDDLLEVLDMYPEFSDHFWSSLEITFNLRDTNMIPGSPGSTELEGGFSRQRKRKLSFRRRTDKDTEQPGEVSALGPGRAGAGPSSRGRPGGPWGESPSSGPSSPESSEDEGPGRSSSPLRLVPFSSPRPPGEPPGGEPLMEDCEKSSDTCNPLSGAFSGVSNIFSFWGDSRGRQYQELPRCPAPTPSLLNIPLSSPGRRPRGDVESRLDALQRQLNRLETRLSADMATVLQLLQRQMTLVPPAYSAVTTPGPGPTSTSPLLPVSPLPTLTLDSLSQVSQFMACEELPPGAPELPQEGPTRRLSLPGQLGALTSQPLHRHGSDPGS
CYP3A4, sequence (P08684 whole entry): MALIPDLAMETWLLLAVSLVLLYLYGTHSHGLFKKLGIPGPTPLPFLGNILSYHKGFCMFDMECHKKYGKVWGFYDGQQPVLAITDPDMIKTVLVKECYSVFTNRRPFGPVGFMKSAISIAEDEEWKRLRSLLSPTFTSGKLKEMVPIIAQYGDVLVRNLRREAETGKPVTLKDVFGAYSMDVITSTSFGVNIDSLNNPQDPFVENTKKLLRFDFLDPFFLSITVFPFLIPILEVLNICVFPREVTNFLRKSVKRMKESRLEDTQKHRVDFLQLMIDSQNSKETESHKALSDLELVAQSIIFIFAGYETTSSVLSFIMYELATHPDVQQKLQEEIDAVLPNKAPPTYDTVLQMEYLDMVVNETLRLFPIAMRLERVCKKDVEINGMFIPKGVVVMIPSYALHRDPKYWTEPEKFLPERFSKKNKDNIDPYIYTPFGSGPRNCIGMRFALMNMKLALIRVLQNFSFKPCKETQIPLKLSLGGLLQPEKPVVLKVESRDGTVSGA
CYP2C19, sequence (P33261 whole entry, canonical isoform): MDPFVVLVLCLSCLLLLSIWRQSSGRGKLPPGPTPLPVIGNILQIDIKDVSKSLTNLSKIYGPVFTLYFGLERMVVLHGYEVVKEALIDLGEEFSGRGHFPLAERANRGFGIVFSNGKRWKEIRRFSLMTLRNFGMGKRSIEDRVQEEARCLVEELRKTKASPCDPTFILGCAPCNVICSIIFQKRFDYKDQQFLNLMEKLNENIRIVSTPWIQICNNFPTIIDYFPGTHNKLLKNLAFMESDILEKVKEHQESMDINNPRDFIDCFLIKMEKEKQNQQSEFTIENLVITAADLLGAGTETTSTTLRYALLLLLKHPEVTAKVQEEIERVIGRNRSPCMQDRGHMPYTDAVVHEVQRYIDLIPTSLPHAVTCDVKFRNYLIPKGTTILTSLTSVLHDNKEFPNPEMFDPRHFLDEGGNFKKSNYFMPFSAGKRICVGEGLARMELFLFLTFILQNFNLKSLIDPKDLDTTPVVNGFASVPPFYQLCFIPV
CYP2D6, sequence (P10635 whole entry): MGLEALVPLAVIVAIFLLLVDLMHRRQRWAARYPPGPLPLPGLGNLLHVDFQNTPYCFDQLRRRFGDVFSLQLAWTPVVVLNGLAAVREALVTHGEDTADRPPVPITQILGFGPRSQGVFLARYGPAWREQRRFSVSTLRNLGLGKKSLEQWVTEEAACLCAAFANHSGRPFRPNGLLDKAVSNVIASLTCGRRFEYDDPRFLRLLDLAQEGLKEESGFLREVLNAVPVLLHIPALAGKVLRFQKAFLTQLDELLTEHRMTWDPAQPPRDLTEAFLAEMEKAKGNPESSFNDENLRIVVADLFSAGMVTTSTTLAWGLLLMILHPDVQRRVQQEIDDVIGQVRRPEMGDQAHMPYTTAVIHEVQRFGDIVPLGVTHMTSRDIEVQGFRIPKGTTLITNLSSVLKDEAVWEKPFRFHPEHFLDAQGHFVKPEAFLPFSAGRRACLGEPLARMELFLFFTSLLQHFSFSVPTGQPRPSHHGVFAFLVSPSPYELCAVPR
CYP2C9, sequence (P11712 whole entry): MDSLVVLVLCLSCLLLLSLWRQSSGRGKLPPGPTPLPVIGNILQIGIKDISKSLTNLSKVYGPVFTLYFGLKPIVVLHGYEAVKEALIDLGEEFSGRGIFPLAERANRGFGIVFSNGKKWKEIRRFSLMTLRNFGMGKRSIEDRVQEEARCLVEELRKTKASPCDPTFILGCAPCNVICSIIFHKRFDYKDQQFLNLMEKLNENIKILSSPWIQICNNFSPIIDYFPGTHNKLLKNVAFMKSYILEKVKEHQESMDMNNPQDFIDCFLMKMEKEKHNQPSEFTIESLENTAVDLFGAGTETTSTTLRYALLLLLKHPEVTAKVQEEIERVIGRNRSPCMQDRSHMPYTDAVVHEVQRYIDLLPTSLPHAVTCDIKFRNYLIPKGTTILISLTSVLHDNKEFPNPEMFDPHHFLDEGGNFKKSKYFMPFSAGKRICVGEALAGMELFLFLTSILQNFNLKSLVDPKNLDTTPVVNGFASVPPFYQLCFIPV

SMILES: COc1cccc(-c2nccc3c(OC)c(OC)c(OC)cc23)c1
EC50 (HeLa [1]): 15000 nM

SMILES: COc1ccc2ccnc(-c3cc(OC)c(OC)c(OC)c3)c2c1
Activity (HeLa [1]): Dose-dependent effect
EC50 (HeLa [1]): 180 nM
Activity (HeLa [2]): Dose-dependent effect

SMILES: COc1cc2c(-c3cc(OC)c(OC)c(OC)c3)nccc2cc1F
inhibition (tubulin (Sus scrofa)): Active
Activity (HeLa [1]): Dose-dependent effect
EC50 (HeLa [1]): 280 nM
Activity (HeLa [2]): Dose-dependent effect

SMILES: COc1cc2c(-c3cc(OC)c(OC)c(OC)c3)nccc2cc1O
remaining at 0 min, 2 µM [3]: 100%
inhibition at 25 µM (hERG (KCNH2) [4]): -5%
remaining at 20 min, 2 µM [5]: 82%
remaining at 0 min, 2 µM [6]: 100%
inhibition at 10 µM (CYP2C19): -49%
remaining at 40 min, 2 µM [7]: 69%
remaining at 0 min, 2 µM [8]: 100%
half-life at 2 µM [9]: 1.13 h
remaining at 40 min, 2 µM [10]: 98%
inhibition at 10 µM (CYP2D6): 19%
Activity (HeLa [1]): Dose-dependent effect
EC50 (HeLa [1]): 120 nM
remaining at 0 min, 2 µM [11]: 100%
remaining at 10 min, 2 µM [12]: 99%
remaining at 40 min, 2 µM [13]: 67%
remaining at 0.5 h, 2 µM [14]: 75%
remaining at 10 min, 2 µM [15]: 93%
inhibition at 10 µM (CYP2C9): 16%
inhibition at 10 µM (CYP3A4): 13%
inhibition at 1 µM (hERG (KCNH2) [16]): -3%
inhibition at 5 µM (hERG (KCNH2) [17]): -18%
EC50 (HL-60): 340 nM
remaining at 20 min, 2 µM [18]: 84%
half-life at 2 µM [19]: 1.12 h
remaining at 0.5 h, 2 µM [20]: 73%
remaining at 40 min, 2 µM [21]: 105%
inhibition at 10 µM (CYP1A2): -4%

SMILES: COc1ccc2cc[n+](C)c(-c3cc(OC)c(OC)c(OC)c3)c2c1
EC50 (HeLa [1]): > 30000 nM
Activity (HeLa [2]): inactive

More lines, main results first:

EC50 (HeLa [1]): > 80000 nM
SMILES: COc1ccc(C(=O)c2nccc3c(OC)c(OC)c(OC)cc23)cc1

EC50 (HeLa [1]): > 20000 nM
SMILES: COc1cc2ccnc(-c3cc(OC)c(OC)c(OC)c3)c2cc1OC
Activity (HeLa [2]): Dose-dependent effect

EC50 (HeLa [1]): > 20000 nM
solubility [23]: Insoluble
SMILES: COc1cc(-c2nccc3cc4c(cc23)OCO4)cc(OC)c1OC
Activity (HeLa [2]): inactive
Activity (HeLa [22]): inactive
